Key:
Type in all cases: functional
[1] = test system: Radical scavenging activity; assay: Antioxidant activity assessed as DPPH radical scavenging activity at 50 uM after 30 mins by spectrophotometry
Method in brief: (§1)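 Wistar-independent cell-free assay: 5 µl sample in 96% ethanol (solutions 0.5, 1.0, 2.0, 4.0, 8.0, 12.0 mM before mixing) added to 195 µl DPPH in 96% ethanol (solution labelled […]). Incubated 30 min at 25 °C, then A518 read. %AA = (A_DPPH − A_sample)/(A_DPPH − A_ethanol)×100. Triplicates averaged. IC50 from linear regression of mean %AA against concentration. Resveratrol positive control.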

[2] = test system: Rattus norvegicus; assay: (§2) Antioxidant activity against CCl4-induced oxidative hepatic injury Wistar albino rat model assessed as effect on liver cytosolic GSH-Px activity per mg protein at 100 mg/kg, ip for 7 consecutive days prior to CCL4 challenge measured 24 hrs post CCl4 challenge (reference value: 0.27 +/-0.01 U/mg protein); details: route intraperitoneal
[3] = test system: Radical scavenging activity; assay: Antioxidant activity assessed as DPPH radical scavenging activity at 25 uM after 30 mins by spectrophotometry; method in brief: as §1
[4] = test system: Rattus norvegicus; assay: as §2, with “SOD” for “GSH-Px”, “5.42 +/-0.29” for “0.27 +/-0.01”; details: route intraperitoneal
Method in brief: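 Wistar albino rats (100–150 g), 7 per group, dosed i.p. at 100 mg/kg/day for 7 days. Then CCl4 in olive oil (1:1) i.p. at 0.6 mL/kg. Liver taken 24 h later, homogenized in 1.15% KCl-10 mM phosphate/EDTA pH 7.4, cytosol obtained by sequential centrifugation. SOD read as the rate of cytochrome C reduction at 550 nm over 5 min (xanthine/xanthine oxidase, KCN, deoxycholate). Units/mg Lowry protein.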

[5] = test system: Radical scavenging activity; assay: Antioxidant activity assessed as DPPH radical scavenging activity at 200 uM after 30 mins by spectrophotometry; method in brief: as §1
[6] = test system: Radical scavenging activity; assay: Antioxidant activity assessed as DPPH radical scavenging activity at 12.5 uM after 30 mins by spectrophotometry; method in brief: as §1
[7] = test system: Rattus norvegicus; assay: as §2, with “catalase” for “GSH-Px”, “218.25 +/-11.43” for “0.27 +/-0.01”; details: route intraperitoneal
[8] = test system: Radical scavenging activity; assay: Antioxidant activity assessed as DPPH radical scavenging activity at 300 uM after 30 mins by spectrophotometry; method in brief: as §1
[9] = test system: Radical scavenging activity; assay: Antioxidant activity assessed as DPPH radical scavenging activity at 100 uM after 30 mins by spectrophotometry; method in brief: as §1
[10] = test system: Radical scavenging activity; assay: Antioxidant activity assessed as DPPH radical scavenging activity after 30 mins by spectrophotometry; method in brief: as §1

Work on CC(=O)OC[C@H]1O[C@@H](NC(=S)N/N=C/c2ccc(C(C)C)cc2)[C@H](OC(C)=O)[C@@H](OC(C)=O)[C@H]1OC(C)=O yielded an Activity [1] of 9.65%, an Activity [2] of 1.01 U/mg and an Activity [3] of 5.32%. The Activity [4] was 9.92 U/mg, the Activity [5] was 18.1% and the Activity [6] was 2.17%. It also gave an Activity [7] of 391 U/mg, an Activity [8] of 24.5% and an Activity [9] of 15.1%. For the same molecule, the IC50 [10] was greater than 300 µM.

In the case of CC(=O)OC[C@H]1O[C@@H](NC(=S)N/N=C/c2ccc(F)cc2)[C@H](OC(C)=O)[C@@H](OC(C)=O)[C@H]1OC(C)=O, the Activity [1] is reported as 17.1%, the Activity [2] is reported as 0.69 U/mg and the Activity [3] is reported as 13.3%. It also gave an Activity [4] of 8.6 U/mg, an Activity [5] of 55.6% and an Activity [6] of 8.51%. The Activity [7] was 351 U/mg, the Activity [8] was 67.2% and the Activity [9] was 34.3%. For the same molecule, the IC50 [10] was 197 µM.

CC(=O)OC[C@H]1O[C@@H](NC(=S)N/N=C/c2ccc(Cl)cc2)[C@H](OC(C)=O)[C@@H](OC(C)=O)[C@H]1OC(C)=O gave an Activity [1] of 17.6%, an Activity [2] of 0.7 U/mg and an Activity [3] of 10.1%. For the same molecule, the Activity [4] was 8.91 U/mg, the Activity [5] was 38.4% and the Activity [6] was 7.15%. The Activity [7] was 358 U/mg, the Activity [8] was 55.4% and the Activity [9] was 19.8%. For the same molecule, the IC50 [10] was 270 µM.

Work on CC(=O)OC[C@H]1O[C@@H](NC(=S)N/N=C/c2ccc(N(C)C)cc2)[C@H](OC(C)=O)[C@@H](OC(C)=O)[C@H]1OC(C)=O yielded an Activity [1] of 48.9%, an Activity [2] of 0.71 U/mg and an Activity [3] of 30.9%. For the same molecule, the Activity [4] was 5.81 U/mg, the Activity [5] was 74.5% and the Activity [6] was 14.3%. The Activity [7] was 295 U/mg, the Activity [8] was 78.5% and the Activity [9] was 68.2%. For the same molecule, the IC50 [10] was 56 µM.

Molecule COc1ccc(/C=N/NC(=S)N[C@@H]2O[C@H](COC(C)=O)[C@H](OC(C)=O)[C@H](OC(C)=O)[C@H]2OC(C)=O)cc1O has an Activity [1] of 28.2%, an Activity [2] of 0.59 U/mg and an Activity [3] of 17.4%. It also gave an Activity [4] of 8.76 U/mg, an Activity [5] of 56.8% and an Activity [6] of 8.16%. It also gave an Activity [7] of 352 U/mg, an Activity [8] of 69.6% and an Activity [9] of 40.1%. It also gave an IC50 [10] of 182 µM.

Work on CC(=O)OC[C@H]1O[C@@H](NC(=S)N/N=C/c2cccc([N+](=O)[O-])c2)[C@H](OC(C)=O)[C@@H](OC(C)=O)[C@H]1OC(C)=O yielded an Activity [1] of 19.6%, an Activity [2] of 0.73 U/mg and an Activity [3] of 13.7%. The Activity [4] was 9.01 U/mg, the Activity [5] was 38.3% and the Activity [6] was 7.05%. For the same molecule, the Activity [7] was 361 U/mg, the Activity [8] was 51.2% and the Activity [9] was 26.3%. For the same molecule, the IC50 [10] was 283 µM.

Molecule CC(=O)OC[C@H]1O[C@@H](NC(=S)N/N=C/c2ccc(O)cc2)[C@H](OC(C)=O)[C@@H](OC(C)=O)[C@H]1OC(C)=O has an Activity [1] of 33.3%, an Activity [2] of 0.51 U/mg and an Activity [3] of 22.6%. It also gave an Activity [4] of 8.24 U/mg, an Activity [5] of 68.7% and an Activity [6] of 11.4%. The Activity [7] was 332 U/mg, the Activity [8] was 75.1% and the Activity [9] was 49.2%. For the same molecule, the IC50 [10] was 108 µM.

For Oc1ccc(/C=C/c2cc(O)cc(O)c2)cc1 [RESVERATROL], the Activity [1] was 33.8%, the Activity [2] was 0.35 U/mg and the Activity [3] was 22.6%. For the same molecule, the Activity [4] was 7.49 U/mg, the Activity [5] was 70.4% and the Activity [6] was 9.13%. For the same molecule, the Activity [7] was 285 U/mg, the Activity [8] was 75.6% and the Activity [9] was 54%. For the same molecule, the IC50 [10] was 94 µM.

CC(=O)OC[C@H]1O[C@@H](NC(=S)N/N=C/c2ccc([N+](=O)[O-])cc2)[C@H](OC(C)=O)[C@@H](OC(C)=O)[C@H]1OC(C)=O was tested, and the Activity [1] was 18.5%, the Activity [2] was 0.71 U/mg and the Activity [3] was 11.3%. For the same molecule, the Activity [4] was 8.79 U/mg, the Activity [5] was 53.3% and the Activity [6] was 6.11%. It also gave an Activity [7] of 352 U/mg, an Activity [8] of 64.5% and an Activity [9] of 29.1%. For the same molecule, the IC50 [10] was 210 µM.

For COc1cccc(/C=N/NC(=S)N[C@@H]2O[C@H](COC(C)=O)[C@H](OC(C)=O)[C@H](OC(C)=O)[C@H]2OC(C)=O)c1, the Activity [1] was 15.6%, the Activity [2] was 0.71 U/mg and the Activity [3] was 11.5%. It also gave an Activity [4] of 8.89 U/mg, an Activity [5] of 34% and an Activity [6] of 7.34%. The Activity [7] was 362 U/mg, the Activity [8] was 55.1% and the Activity [9] was 27.2%. It also gave an IC50 [10] of 276 µM.

CC(=O)OC[C@H]1O[C@@H](NC(=S)N/N=C/c2ccc(C)cc2)[C@H](OC(C)=O)[C@@H](OC(C)=O)[C@H]1OC(C)=O gave an Activity [1] of 18.1%, an Activity [2] of 0.72 U/mg and an Activity [3] of 12.8%. For the same molecule, the Activity [4] was 8.82 U/mg, the Activity [5] was 53.3% and the Activity [6] was 7.21%. It also gave an Activity [7] of 354 U/mg, an Activity [8] of 65% and an Activity [9] of 32.8%. It also gave an IC50 [10] of 206 µM.

Molecule CC(=O)OC[C@H]1O[C@@H](NC(=S)N/N=C/c2ccc(Br)cc2)[C@H](OC(C)=O)[C@@H](OC(C)=O)[C@H]1OC(C)=O has an Activity [1] of 17.5%, an Activity [2] of 0.98 U/mg and an Activity [3] of 9.04%. The Activity [4] was 9.95 U/mg, the Activity [5] was 35.4% and the Activity [6] was 5.38%. It also gave an Activity [7] of 389 U/mg, an Activity [8] of 44.3% and an Activity [9] of 23.5%. For the same molecule, the IC50 [10] was greater than 300 µM.

For COc1cc(/C=N/NC(=S)N[C@@H]2O[C@H](COC(C)=O)[C@H](OC(C)=O)[C@H](OC(C)=O)[C@H]2OC(C)=O)ccc1O, the Activity [1] was 45.6%, the Activity [2] was 0.37 U/mg and the Activity [3] was 27.1%. It also gave an Activity [4] of 6.57 U/mg, an Activity [5] of 71.2% and an Activity [6] of 9.45%. For the same molecule, the Activity [7] was 290 U/mg, the Activity [8] was 74% and the Activity [9] was 60.3%. It also gave an IC50 [10] of 75 µM.

CCOc1cc(/C=N/NC(=S)N[C@@H]2O[C@H](COC(C)=O)[C@H](OC(C)=O)[C@H](OC(C)=O)[C@H]2OC(C)=O)ccc1O gave an Activity [1] of 45.4%, an Activity [2] of 0.69 U/mg and an Activity [3] of 30.2%. It also gave an Activity [4] of 6.45 U/mg, an Activity [5] of 68.3% and an Activity [6] of 14.2%. The Activity [7] was 284 U/mg, the Activity [8] was 69.2% and the Activity [9] was 59.4%. For the same molecule, the IC50 [10] was 71 µM.

Reference: ChEMBL document CHEMBL2321718, “Antioxidant activities of thiosemicarbazones from substituted benzaldehydes and N-(tetra-O-acetyl-β-D-galactopyranosyl)thiosemicarbazide” (Eur J Med Chem, 2013)
